The structures appear in SMILES notation. In brackets after ≈: the same amount, converted by molar mass.

A short description of data set [1]: Drug excretion in Sprague-Dawley rat bile assessed as unmetabolized form at 5 mg/kg, iv after 24 hrs by HPLC. The conditions noted are these: read-out: Drug excretion. It counts as ADME, organism-based. In outline:
(§1)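 Six-week male Sprague-Dawley rats, fasted overnight; oral dose suspended in 0.5% methylcellulose, iv dose dissolved in 0.04 N NaOH. Urine from intact rats in metabolic cages, bile from bile duct-cannulated rats, 0–24 h. Bile alkaline-hydrolysed (1 N NaOH, 37°C, 1 h) to convert glucuronides; HPLC with UV 290 nm and internal standard; % of dose; mean ± S.D., three rats.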

Data set [2] can be described thus: Oral drug absorption in Sprague-Dawley rat at 10 mg/kg, po after 24 hrs by HPLC. In kind it is ADME, organism-based. The conditions noted are these: in vivo. In outline:
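Absorption rate computed as total urinary plus biliary excretion (% of dose, summed means) after oral dosing divided by total after iv dosing; excretion measured in fasted male Sprague-Dawley rats by HPLC over 24 h, bile glucuronides alkaline-hydrolysed.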

For data set [3], the system named is Morganella morganii. The data set can be described thus: Antibacterial activity against Morganella morganii W1026 assessed as growth inhibition at 128 to 0.002 mg/L incubated for 18 hrs at 37 degC by agar dilution method. It counts as functional. The conditions noted are these: W1026, 18 h. In outline:
(§2)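 Agar dilution on Mueller Hinton agar per Japanese Society of Chemotherapy standard method; about 10⁴ cfu inoculated onto plates holding two-fold dilution series; incubation 37°C, 18 h; MIC read as growth endpoint.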
(In general: Agar dilution tests growth on a series of plates holding different concentrations.)

For data set [4], the system named is Pseudomonas aeruginosa. As to the kind of experiment: Antibacterial activity against Pseudomonas aeruginosa E-2 assessed as growth inhibition at 128 to 0.002 mg/L incubated for 18 hrs at 37 degC by agar dilution method. The settings on record: E-2, 18 h. It counts as functional. In outline:
as §2

Data set [5] concerns Citrobacter freundii. As to the kind of experiment: Antibacterial activity against Citrobacter freundii IFO1268 assessed as growth inhibition at 128 to 0.002 mg/L incubated for 18 hrs at 37 degC by agar dilution method. It counts as functional. The settings on record: IFO1268, 18 h. In outline:
as §2

The subject of data set [6] is Enterobacter cloacae. The data set can be described thus: Antibacterial activity against Enterobacter cloacae IFO13535 assessed as growth inhibition at 128 to 0.002 mg/L incubated for 18 hrs at 37 degC by agar dilution method. In kind it is functional. The conditions noted are these: IFO13535, 18 h. The method in brief: as §2
Data set [7] is described as follows: Drug excretion in Sprague-Dawley rat assessed as unmetabolized form at 5 mg/kg, iv after 24 hrs by HPLC. The conditions noted are these: in vivo, read-out: Drug excretion. It counts as ADME, organism-based. The method in brief:
as §1

The target in data set [8] is DNA gyrase (Escherichia coli, UniProt P0AES4+P0AES6). The data set can be described thus: Inhibition of Escherichia coli DNA gyrase preincubated for 5 mins at 37 degC before addition of relaxed pBR322 as substrate by supercoiling assay. It counts as protein-complex assay.
Data set [9] has as its system Escherichia coli. As to the kind of experiment: Antibacterial activity against Escherichia coli NIHJ assessed as growth inhibition at 128 to 0.002 mg/L incubated for 18 hrs at 37 degC by agar dilution method. It counts as functional. In outline:
as §2

In data set [10] the test system is Salmonella typhimurium. The data set can be described thus: Antibacterial activity against Salmonella typhimurium IFO13245 assessed as growth inhibition at 128 to 0.002 mg/L incubated for 18 hrs at 37 degC by agar dilution method. It counts as functional, Salmonella enterica subsp. enterica serovar Typhimurium. The settings on record: Salmonella enterica, IFO13245, 18 h. In outline: as §2

In data set [11] the test system is Proteus mirabilis. As to the kind of experiment: Antibacterial activity against Proteus mirabilis IFO3849 assessed as growth inhibition at 128 to 0.002 mg/L incubated for 18 hrs at 37 degC by agar dilution method. The settings on record: IFO3849, 18 h. It counts as functional. The method in brief:
as §2

In data set [12] the test system is Serratia marcescens. The data set can be described thus: Antibacterial activity against Serratia marcescens IFO3736 assessed as growth inhibition at 128 to 0.002 mg/L incubated for 18 hrs at 37 degC by agar dilution method. The settings on record: IFO3736, 18 h. In kind it is functional. In outline:
as §2

Data set [13] in a line: Drug excretion in Sprague-Dawley rat urine at 5 mg/kg, iv after 24 hrs by HPLC. The conditions noted are these: read-out: Drug excretion. In kind it is ADME, organism-based. The method in brief:
as §1

The test system of data set [14] is Acinetobacter calcoaceticus. As to the kind of experiment: Antibacterial activity against Acinetobacter calcoaceticus Ac-54 assessed as growth inhibition at 128 to 0.002 mg/L incubated for 18 hrs at 37 degC by agar dilution method. It counts as functional. The conditions noted are these: Ac-54, 18 h. In outline:
as §2

The nature of data set [15]: Drug excretion in Sprague-Dawley rat at 10 mg/kg, po after 24 hrs by HPLC. It counts as ADME, organism-based. The settings on record: in vivo, read-out: Drug excretion. In outline:
as §1

Data set [16] relates to Pseudomonas aeruginosa. The data set can be described thus: Antibacterial activity against Pseudomonas aeruginosa IFO3445 assessed as growth inhibition at 128 to 0.002 mg/L incubated for 18 hrs at 37 degC by agar dilution method. It counts as functional. The settings on record: IFO3445, 18 h. The method in brief: as §2
For data set [17], the system named is Providencia rettgeri. The data set can be described thus: Antibacterial activity against Providencia rettgeri W1008 assessed as growth inhibition at 128 to 0.002 mg/L incubated for 18 hrs at 37 degC by agar dilution method. In kind it is functional. The conditions noted are these: W1008, 18 h. The method in brief: as §2
A short description of data set [18]: Passive permeability of the compound after 5 hrs at 25 degC by PAMPA assay. In kind it is physicochemical. The settings on record: read-out: Peff. In outline:
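PAMPA: 10 µM compound in PBS with 5% MeOH in donor, PBS acceptor; 25°C, 5 h; both sides quantified by HPLC; Peff derived from donor/acceptor concentrations, volumes, 0.3 cm² filter area and 18,000 s; mean ± S.D., n=3.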
A general note: In PAMPA a lipid-coated filter parts donor from acceptor wells.

Data set [19] deals with Pseudomonas aeruginosa. The data set can be described thus: Antibacterial activity against Pseudomonas aeruginosa 15846 assessed as growth inhibition at 128 to 0.002 mg/L incubated for 18 hrs at 37 degC by agar dilution method. In kind it is functional. The settings on record: Pseudomonas aeruginosa, 15846, 18 h. In outline: as §2
The subject of data set [20] is Escherichia coli. The data set can be described thus: Antibacterial activity against Escherichia coli 177 assessed as growth inhibition at 128 to 0.002 mg/L incubated for 18 hrs at 37 degC by agar dilution method. It counts as functional. The settings on record: Escherichia coli, 177, 18 h. The method in brief:
as §2

In data set [21] the test system is Serratia marcescens. As to the kind of experiment: Antibacterial activity against Serratia marcescens T-55 assessed as growth inhibition at 128 to 0.002 mg/L incubated for 18 hrs at 37 degC by agar dilution method. The settings on record: T-55, 18 h. It counts as functional. In outline:
as §2

Data set [22] in a line: Solubility of the compound in JP2 solution at pH 6.8 after 24 hrs at 25 degC by HPLC. It counts as physicochemical. The method in brief: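 Excess solid shaken in JP2 (50 mM potassium dihydrogenphosphate, pH 6.8) at 25°C for 24 h to equilibrium, filtered 0.45 µm; filtrate concentration by reversed-phase UPLC, UV 290 nm; mean ± S.D., n=3.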
Data set [23] in a line: Drug excretion in Sprague-Dawley rat bile assessed as unmetabolized form at 10 mg/kg, po after 24 hrs by HPLC. It counts as ADME, organism-based. The conditions noted are these: read-out: Drug excretion. The method in brief: as §1
For data set [24], the system named is Klebsiella pneumoniae. The data set can be described thus: Antibacterial activity against Klebsiella pneumoniae KC-1 assessed as growth inhibition at 128 to 0.002 mg/L incubated for 18 hrs at 37 degC by agar dilution method. It counts as functional. The settings on record: KC-1, 18 h. The method in brief:
as §2

Data set [25] concerns Proteus vulgaris. The data set can be described thus: Antibacterial activity against Proteus vulgaris IFO3167 assessed as growth inhibition at 128 to 0.002 mg/L incubated for 18 hrs at 37 degC by agar dilution method. It counts as functional. The settings on record: IFO3167, 18 h. In outline: as §2
Data set [26] can be described thus: Drug excretion in Sprague-Dawley rat urine at 10 mg/kg, po after 24 hrs by HPLC. It counts as ADME, organism-based. The settings on record: read-out: Drug excretion. The method in brief:
as §1

The test system of data set [27] is Klebsiella pneumoniae. As to the kind of experiment: Antibacterial activity against Klebsiella pneumoniae DT-S assessed as growth inhibition at 128 to 0.002 mg/L incubated for 18 hrs at 37 degC by agar dilution method. In kind it is functional. In outline: as §2
Data set [28] deals with Escherichia coli. The data set can be described thus: Antibacterial activity against Escherichia coli KC-14 assessed as growth inhibition at 128 to 0.002 mg/L incubated for 18 hrs at 37 degC by agar dilution method. It counts as functional. The conditions noted are these: KC-14, 18 h. In outline: as §2

For the compound `Cc1c(N2CC(N)C2)c(F)cc2c(=O)c(C(=O)O)cn(-c3nc(N)c(F)cc3F)c12`, the dose excreted at 24 h in data set [1] was 41%; in [7] it was 85%; in [13] it was 44%; in data set [15], 8.2%; in data set [23], 4.2%; in data set [26] it was 4%. For the same compound, the Fa at 24 h in data set [2] came to 9.6%. For the same compound, the MIC in [3] was determined as 0.061 µg/mL (≈ 0.145 µM); in data set [4], 0.061 µg/mL (≈ 0.145 µM); in [5] it was 0.061 µg/mL (≈ 0.145 µM); in data set [6] it was 0.061 µg/mL (≈ 0.145 µM); in [9] it was 0.004 µg/mL (≈ 0.00954 µM); in [10] it was 0.061 µg/mL (≈ 0.145 µM). Besides, the minimal inhibitory concentration (MIC) in data set [11], in [12], in data set [14], in [16], in data set [17] and in data set [19] was 0.061 µg/mL (≈ 0.145 µM) in each case. In addition, the MIC in data set [20] came to 0.004 µg/mL (≈ 0.00954 µM); in [21] it was 0.061 µg/mL (≈ 0.145 µM); in data set [24] it was 0.061 µg/mL (≈ 0.145 µM); in data set [25] it was 0.061 µg/mL (≈ 0.145 µM); in [27], 0.061 µg/mL (≈ 0.145 µM); in [28] it was 0.004 µg/mL (≈ 0.00954 µM). Further, the concentration for half-maximal inhibition (IC50) in data set [8] is 286 nM. In addition, the Papp at 5 h in data set [18] amounted to 0.12 ×10⁻⁶ cm/s. The compound also had a solubility at 24 h in [22] of 27 µg/mL (≈ 64.4 µM).

As to `Cc1c(N2CC(NC(C)(C)C)C2)c(F)cc2c(=O)c(C(=O)O)cn(-c3nc(N)c(F)cc3F)c12`, the minimum inhibitory concentration (MIC) in data set [3] came to 0.57 µg/mL (≈ 1.2 µM); in [4], 0.57 µg/mL (≈ 1.2 µM); in data set [5], 0.57 µg/mL (≈ 1.2 µM); in data set [6] it was 0.57 µg/mL (≈ 1.2 µM); in data set [9] it was 0.038 µg/mL (≈ 0.0799 µM); in data set [10] it was 0.57 µg/mL (≈ 1.2 µM). Moreover, the MIC in data set [11], in data set [12], in data set [14], in data set [16], in [17] and in [19] was 0.57 µg/mL (≈ 1.2 µM) each time. Also, the MIC in data set [20] worked out at 0.038 µg/mL (≈ 0.0799 µM); in data set [21] it was 0.57 µg/mL (≈ 1.2 µM); in [24], 0.57 µg/mL (≈ 1.2 µM); in data set [25], 0.57 µg/mL (≈ 1.2 µM); in [27], 0.57 µg/mL (≈ 1.2 µM); in [28], 0.038 µg/mL (≈ 0.0799 µM). The compound further gave an IC50 in data set [8] of 694 nM.

With `C[C@H]1COc2c(N3CCN(C)CC3)c(F)cc3c(=O)c(C(=O)O)cn1c23.C[C@H]1COc2c(N3CCN(C)CC3)c(F)cc3c(=O)c(C(=O)O)cn1c23.O` [LEVOFLOXACIN], the minimal inhibitory concentration (MIC) in [3] was 0.12 µg/mL; in data set [5] it was 0.12 µg/mL; in data set [6], 0.12 µg/mL; in data set [9], 0.019 µg/mL; in [10], 0.12 µg/mL; in data set [11] it was 0.12 µg/mL. For the same compound, the MIC in data set [12] is 0.12 µg/mL; in data set [14], 0.12 µg/mL; in data set [17] it was 0.12 µg/mL; in [20] it was 0.019 µg/mL; in [21], 0.12 µg/mL; in data set [24], 0.12 µg/mL. Also, the MIC in data set [25] stood at 0.12 µg/mL; in [27], 0.12 µg/mL; in data set [28], 0.019 µg/mL.

As a reminder, the MIC is the least concentration at which growth counts as inhibited. Usually IC50 stands for the point on the concentration scale where inhibition reaches its midpoint. A lower IC50 goes with inhibition by little substance. As a reminder, the solubility is the dissolved amount per volume that the medium holds. Higher therefore signals a readily soluble substance.

Source of the values: ChEMBL document CHEMBL3632612, “Discovery of WQ-3810: Design, synthesis, and evaluation of 7-(3-alkylaminoazetidin-1-yl)fluoro-quinolones as orally active antibacterial agents” (Eur J Med Chem, 2015).
